# Laboratory results reported in ChEMBL document CHEMBL1155222, “Synthesis and anticancer activity of N-bis(trifluoromethyl)alkyl-N'-thiazolyl and N-bis(trifluoromethyl)alkyl-N'-benzothiazolyl ureas” (2009).
# Calls of active or inactive are those of the source. No cut-off for these calls is given here.
# What was measured:
# Type in all cases: functional
# [1] = test system: NCI-H460; experiment: Anticancer activity against human NCI-H460 cells assessed as cell growth at 100 uM after 48 hrs by Alamar blue assay relative to control; conditions: NCI-H460, 48 h, read-out: Activity
# How it was run: (§1)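 NCI one-dose pre-test on MCF7, NCI-H460 and SF-268. Cells were inoculated and preincubated, then exposed to a single 10^-4 M concentration for 48 h. End-point was alamar blue. Results are percent growth versus untreated control cells, with negative values indicating cell kill.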
# [2] = test system: SF-268; experiment: Anticancer activity against human SF268 cells assessed as cell growth at 100 uM after 48 hrs by Alamar blue assay relative to control; conditions: SF-268, 48 h, read-out: Activity; how it was run: as §1
# [3] = test system: MCF7; experiment: Anticancer activity against human MCF7 cells assessed as cell growth at 100 uM after 48 hrs by Alamar blue assay relative to control; conditions: MCF7, 48 h, read-out: Activity; how it was run: as §1
# [4] = test system: SF-268; experiment: Anticancer activity against human SF268 cells after 48 hrs by sulforhodamine B assay
# How it was run: (§2)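 NCI 60-cell-line screen. Cells grown in RPMI 1640 with 5% FBS and 2 mM L-glutamine, plated at 5000–40,000 cells/well, and preincubated 24 h at 37 °C under 5% CO2. Compounds were taken from DMSO stocks and tested at five final concentrations, 10^-4 to 10^-8 M, for 48 h. Cells were TCA-fixed, stained with 0.4% SRB, and read at 515 nm. GI50, TGI and LC50 were derived as log molar values.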
# [5] = test system: NCI/ADR-RES; experiment: Anticancer activity against human NCI/ADR-RES cells after 48 hrs by sulforhodamine B assay; how it was run: as §2
# [6] = test system: Malme-3M; experiment: Anticancer activity against human MALME-3M cells after 48 hrs by sulforhodamine B assay; how it was run: as §2
# [7] = test system: PC-3; experiment: Anticancer activity against human PC3 cells after 48 hrs by sulforhodamine B assay; how it was run: as §2
# [8] = test system: OVCAR-8; experiment: Anticancer activity against human OVCAR8 cells after 48 hrs by sulforhodamine B assay; how it was run: as §2
# [9] = test system: SF-539; experiment: Anticancer activity against human SF539 cells after 48 hrs by sulforhodamine B assay; how it was run: as §2
# [10] = test system: RPMI8266; experiment: Anticancer activity against human RPMI8266 cells after 48 hrs by sulforhodamine B assay; how it was run: as §2
# [11] = test system: MOLT-4; experiment: Anticancer activity against human MOLT4 cells after 48 hrs by sulforhodamine B assay; how it was run: as §2
# [12] = test system: UACC-62; experiment: Anticancer activity against human UACC62 cells after 48 hrs by sulforhodamine B assay
# How it was run: (§3)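 NCI 60-cell-line panel; cells grown in RPMI 1640 with 5% FBS and 2 mM L-glutamine, plated at 5000–40,000 cells/well and preincubated 24 h at 37 °C, 5% CO2. Compounds came from DMSO stocks diluted in medium with gentamicin and were tested at five final concentrations, 10^-4 to 10^-8 M, for 48 h. Cells were fixed with TCA, stained with SRB and read at 515 nm. GI50, TGI and LC50 were derived as log molar values.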
# [13] = test system: IGROV-1; experiment: Anticancer activity against human IGROV1 cells after 48 hrs by sulforhodamine B assay; how it was run: as §2
# [14] = test system: NCI-H23; experiment: Anticancer activity against human NCI-H23 cells after 48 hrs by sulforhodamine B assay
# How it was run: (§4)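 NCI 60-cell-line screen. Cells were grown in RPMI 1640 with 5% FBS and 2 mM L-glutamine, seeded at 5000–40,000 cells/well and preincubated 24 h at 37 °C, 5% CO2. Compounds in DMSO were diluted in medium with gentamicin and tested at five concentrations (10^-4 to 10^-8 M) for 48 h. Cells were then fixed with TCA, stained with SRB and read at 515 nm.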
# [15] = test system: UO-31; experiment: Anticancer activity against human UO31 cells after 48 hrs by sulforhodamine B assay; how it was run: as §3
# [16] = test system: HOP-92; experiment: Anticancer activity against human HOP92 cells after 48 hrs by sulforhodamine B assay; how it was run: as §2
# [17] = test system: EKVX; experiment: Anticancer activity against human EKVX cells after 48 hrs by sulforhodamine B assay; how it was run: as §2
# [18] = test system: SW-620; experiment: Anticancer activity against human SW620 cells after 48 hrs by sulforhodamine B assay; how it was run: as §3
# [19] = test system: COLO 205; experiment: Anticancer activity against human COLO205 cells after 48 hrs by sulforhodamine B assay; how it was run: as §2
# [20] = test system: SN12C; experiment: Anticancer activity against human SN12C cells after 48 hrs by sulforhodamine B assay; how it was run: as §3
# [21] = test system: NCI-H226; experiment: Anticancer activity against human NCI-H226 cells after 48 hrs by sulforhodamine B assay; how it was run: as §2
# [22] = test system: TK-10; experiment: Anticancer activity against human TK10 cells after 48 hrs by sulforhodamine B assay; how it was run: as §3
# [23] = test system: KM12; experiment: Anticancer activity against human KM12 cells after 48 hrs by sulforhodamine B assay; how it was run: as §2
# [24] = test system: HCT-15; experiment: Anticancer activity against human HCT15 cells after 48 hrs by sulforhodamine B assay; how it was run: as §2
# [25] = test system: SNB-19; experiment: Anticancer activity against human SNB19 cells after 48 hrs by sulforhodamine B assay; how it was run: as §3
# [26] = test system: HT-29; experiment: Anticancer activity against human HT-29 cells after 48 hrs by sulforhodamine B assay; how it was run: as §2
# [27] = test system: CAKI-1; experiment: Anticancer activity against human Caki1 cells after 48 hrs by sulforhodamine B assay; how it was run: as §2
# [28] = test system: UACC-257; experiment: Anticancer activity against human UACC257 cells after 48 hrs by sulforhodamine B assay; how it was run: as §3
# [29] = test system: CCRF-CEM; experiment: Anticancer activity against human CCRF-CEM cells after 48 hrs by sulforhodamine B assay; how it was run: as §2
# [30] = test system: K562; experiment: Anticancer activity against human K562 cells after 48 hrs by sulforhodamine B assay; how it was run: as §2
# [31] = test system: RXF 393; experiment: Anticancer activity against human RXF393 cells after 48 hrs by sulforhodamine B assay; how it was run: as §2
# [32] = test system: LOX IMVI; experiment: Anticancer activity against human LOXIMVI cells after 48 hrs by sulforhodamine B assay; how it was run: as §2
# [33] = test system: SK-MEL-28; experiment: Anticancer activity against human SK-MEL-28 cells after 48 hrs by sulforhodamine B assay; how it was run: as §2
# [34] = test system: OVCAR-5; experiment: Anticancer activity against human OVCAR5 cells after 48 hrs by sulforhodamine B assay; how it was run: as §2
# [35] = test system: M14; experiment: Anticancer activity against human M14 cells after 48 hrs by sulforhodamine B assay; how it was run: as §2
# [36] = test system: NCI-H460; experiment: Anticancer activity against human NCI-H460 cells after 48 hrs by sulforhodamine B assay; how it was run: as §2
# [37] = test system: SK-MEL-5; experiment: Anticancer activity against human SK-MEL-5 cells after 48 hrs by sulforhodamine B assay; how it was run: as §2
# [38] = test system: A498; experiment: Anticancer activity against human A498 cells after 48 hrs by sulforhodamine B assay; how it was run: as §2
# [39] = test system: NCI-H522; experiment: Anticancer activity against human NCI-H522 cells after 48 hrs by sulforhodamine B assay; how it was run: as §2
# [40] = test system: DU-145; experiment: Anticancer activity against human DU145 cells after 48 hrs by sulforhodamine B assay; how it was run: as §2
# [41] = test system: OVCAR-4; experiment: Anticancer activity against human OVCAR4 cells after 48 hrs by sulforhodamine B assay; how it was run: as §2
# [42] = test system: MCF7; experiment: Anticancer activity against human MCF7 cells after 48 hrs by sulforhodamine B assay; how it was run: as §2
# [43] = test system: OVCAR-3; experiment: Anticancer activity against human OVCAR-3 cells after 48 hrs by sulforhodamine B assay; how it was run: as §2
# [44] = test system: HCC 2998; experiment: Anticancer activity against human HCC2998 cells after 48 hrs by sulforhodamine B assay; how it was run: as §2
# [45] = test system: BT-549; experiment: Anticancer activity against human BT549 cells after 48 hrs by sulforhodamine B assay; how it was run: as §2
# [46] = test system: T47D; experiment: Anticancer activity against human T47D cells after 48 hrs by sulforhodamine B assay; how it was run: as §3
# [47] = test system: Hs-578T; experiment: Anticancer activity against human Hs 578T cells after 48 hrs by sulforhodamine B assay; how it was run: as §2
# [48] = test system: SK-OV-3; experiment: Anticancer activity against human SKOV3 cells after 48 hrs by sulforhodamine B assay; how it was run: as §2
# [49] = test system: MDA-MB-435; experiment: Anticancer activity against human MDA-MB-435 cells after 48 hrs by sulforhodamine B assay; how it was run: as §2
# [50] = test system: MDA-N; experiment: Anticancer activity against human MDA-N cells after 48 hrs by sulforhodamine B assay; how it was run: as §2
# [51] = test system: A549; experiment: Anticancer activity against human A549 cells after 48 hrs by sulforhodamine B assay; how it was run: as §2
# [52] = test system: SR; experiment: Anticancer activity against human SR cells after 48 hrs by sulforhodamine B assay; how it was run: as §3
# [53] = test system: SF-295; experiment: Anticancer activity against human SF295 cells after 48 hrs by sulforhodamine B assay; how it was run: as §2
# [54] = test system: HOP-62; experiment: Anticancer activity against human HOP62 cells after 48 hrs by sulforhodamine B assay; how it was run: as §2
# [55] = test system: SK-MEL-2; experiment: Anticancer activity against human SK-MEL-2 cells after 48 hrs by sulforhodamine B assay; how it was run: as §2
# [56] = test system: SNB-75; experiment: Anticancer activity against human SNB75 cells after 48 hrs by sulforhodamine B assay; how it was run: as §3
# [57] = test system: HCT-116; experiment: Anticancer activity against human HCT116 cells after 48 hrs by sulforhodamine B assay; how it was run: as §2
# [58] = test system: ACHN; experiment: Anticancer activity against human ACHN cells after 48 hrs by sulforhodamine B assay; how it was run: as §2
# [59] = test system: 786-0; experiment: Anticancer activity against human 786-0 cells after 48 hrs by sulforhodamine B assay; how it was run: as §2
# [60] = test system: U-251; experiment: Anticancer activity against human U251 cells after 48 hrs by sulforhodamine B assay; how it was run: as §3
# [61] = test system: HL-60(TB); experiment: Anticancer activity against human HL-60(TB) cells after 48 hrs by sulforhodamine B assay; how it was run: as §4
# [62] = test system: MDA-MB-231; experiment: Anticancer activity against human MDA-MB-231 cells after 48 hrs by sulforhodamine B assay; how it was run: as §2
# [63] = test system: NCI-H322M; experiment: Anticancer activity against human NCI-H322M cells after 48 hrs by sulforhodamine B assay; how it was run: as §2
structure (smiles),measurement,setting,value
CC(NC(=O)Nc1nccs1)(C(F)(F)F)C(F)(F)F,growth at 100 µM,[1],49%
same,growth at 100 µM,[2],74%
same,growth at 100 µM,[3],59%
FC(F)(F)C(=Cc1nc2ccccc2s1)C(F)(F)F,logGI50,[4],inactive
same,logGI50,[5],inactive
same,logGI50,[6],inactive
same,logGI50,[7],inactive
same,logGI50,[8],inactive
same,logGI50,[9],inactive
same,logGI50,[10],inactive
same,logGI50,[11],inactive
same,logGI50,[12],inactive
same,logGI50,[13],inactive
same,logGI50,[14],inactive
same,logGI50,[15],inactive
same,logGI50,[16],inactive
same,logGI50,[17],inactive
same,logGI50,[18],inactive
same,logGI50,[19],inactive
same,logGI50,[20],inactive
same,logGI50,[21],inactive
same,logGI50,[22],inactive
same,logGI50,[23],inactive
same,logGI50,[24],inactive
same,logGI50,[25],inactive
same,logGI50,[26],inactive
same,logGI50,[27],inactive
same,logGI50,[28],inactive
same,logGI50,[29],inactive
same,logGI50,[30],inactive
same,logGI50,[31],inactive
same,logGI50,[32],inactive
same,logGI50,[33],inactive
same,logGI50,[34],inactive
same,logGI50,[35],inactive
same,logGI50,[36],inactive
same,logGI50,[37],inactive
same,logGI50,[38],inactive
same,logGI50,[39],inactive
same,logGI50,[40],inactive
same,logGI50,[41],inactive
same,logGI50,[42],inactive
same,logGI50,[43],inactive
same,logGI50,[44],inactive
same,logGI50,[45],inactive
same,logGI50,[46],inactive
same,logGI50,[47],inactive
same,logGI50,[48],inactive
same,logGI50,[49],inactive
same,logGI50,[50],inactive
same,logGI50,[51],inactive
same,logGI50,[52],inactive
same,logGI50,[53],inactive
same,logGI50,[54],inactive
same,logGI50,[55],inactive
same,logGI50,[56],inactive
same,logGI50,[57],inactive
same,logGI50,[58],inactive
same,logGI50,[59],inactive
same,logGI50,[60],inactive
same,logGI50,[61],inactive
same,logGI50,[62],inactive
same,logGI50,[63],inactive
